The values that follow come from ChEMBL document CHEMBL3259574, “Environmentally benign synthesis and antimicrobial study of novel chalcogenophosphates” (Bioorg Med Chem Lett, 2014).

One series concerns Candida albicans. The series is described as follows: Antimicrobial activity against Candida albicans MTCC227 assessed as zone diameter at 100 ug/ml after 24 hrs incubation by agar diffusion as say cup method. Conditions: MTCC227, 24 h, read-out: DIZ. In kind it is functional. The gist of the method: (§1)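 Agar cup diffusion on nutrient agar plates. Solidified plates were spread with 0.1% cell suspension (10^6 CFU/mL) of the test organism and held 15 min, then 6 mm wells were cut. Samples at 100 µg/mL in DMSO went into the wells, and plates were incubated 24 h at 30–35 °C. Inhibition zone diameter was measured in mm by digital vernier caliper. Triplicate parallel sets gave mean ± standard deviation, compared by ANOVA with Tukey test (P < 0.01).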
Background: Agar diffusion results depend on both activity and mobility in agar.

Another series concerns Staphylococcus aureus. The series is described as follows: Antimicrobial activity against Staphylococcus aureus MTCC1430 assessed as zone diameter at 100 ug/ml after 24 hrs incubation by agar diffusion as say cup method. It is filed as functional. As to conditions: MTCC1430, 24 h, read-out: DIZ. Summed up:
as §1

A further series has as its system Bacillus subtilis. In words: Antimicrobial activity against Bacillus subtilis MTCC121 assessed as zone diameter at 100 ug/ml after 24 hrs incubation by agar diffusion as say cup method. As to conditions: MTCC121, 24 h, read-out: DIZ. It is filed as functional. Summed up:
as §1

Series [1] has as its system Pisum sativum. The series is described as follows: Toxicity in pea seed germination assessed as seedling length. In kind it is organism-based. As to conditions: lathyrus oleraceus, in vivo.
The test system of series [2] is Pisum sativum. The series is described as follows: Toxicity in pea seed germination assessed as seedling fresh weight. Conditions: lathyrus oleraceus, in vivo. In kind it is organism-based.
Series [3] relates to Cicer arietinum. The series is described as follows: Toxicity in gram seed germination assessed as seedling fresh weight. Conditions: in vivo. In kind it is organism-based.
The subject of another series is Vigna mungo. The series is described as follows: Toxicity in mung seed germination assessed as seedling fresh weight. Conditions: in vivo. It is filed as organism-based.
The subject of series [4] is Cicer arietinum. In words: Toxicity in gram seed germination assessed as seedling length. Conditions: in vivo. It is filed as organism-based.
Another series deals with Escherichia coli. The series is described as follows: Antimicrobial activity against Escherichia coli MTCC1610 assessed as zone diameter at 100 ug/ml after 24 hrs incubation by agar diffusion as say cup method. It is filed as functional. Conditions: MTCC1610, 24 h, read-out: DIZ. Summed up:
as §1

The next series has as its system Pseudomonas aeruginosa. In words: Antimicrobial activity against Pseudomonas aeruginosa MTCC424 assessed as zone diameter at 100 ug/ml after 24 hrs incubation by agar diffusion as say cup method. In kind it is functional. As to conditions: MTCC424, 24 h, read-out: DIZ. Summed up:
as §1

Take `CCOP(=O)(OCC)[Se]c1ccccc1`: the zone of inhibition at 100 µg/mL in the series on Candida albicans was 34 mm; with Staphylococcus aureus it was 30.2 mm; with Bacillus subtilis it was 31.6 mm; with Escherichia coli it was 24.3 mm; in the series on Pseudomonas aeruginosa it was 32.1 mm. Moreover, the Activity result in the series on Pisum sativum [1], with Pisum sativum [2], in the series on Cicer arietinum [3], in the series with Vigna mungo and in the series on Cicer arietinum [4] was “Non-toxic” throughout.
On to `COP(=O)(OC)[Se]c1ccccc1`, for which the zone of inhibition at 100 µg/mL in the series with Candida albicans worked out at 28.3 mm; with Staphylococcus aureus, 28.4 mm; in the series with Bacillus subtilis, 22.1 mm; in the series with Escherichia coli, 22.5 mm; with Pseudomonas aeruginosa it was 25.6 mm.
`O=P(OCc1ccccc1)(OCc1ccccc1)[Se]c1ccccc1`: the zone of inhibition at 100 µg/mL with Candida albicans was determined as 25.9 mm; in the series with Staphylococcus aureus, 20.3 mm; in the series with Bacillus subtilis it was 23.4 mm; with Escherichia coli, 27.3 mm; in the series on Pseudomonas aeruginosa, 24.3 mm.
Turning to `CC(C)OP(=O)(OC(C)C)[Se]c1ccccc1`, the zone of inhibition at 100 µg/mL with Candida albicans is 38.6 mm; in the series on Staphylococcus aureus, 30.5 mm; with Bacillus subtilis, 33.1 mm; in the series on Escherichia coli it was 35.1 mm; in the series with Pseudomonas aeruginosa, 33.4 mm. Further, the Activity result with Pisum sativum [1], with Pisum sativum [2], with Cicer arietinum [3], with Vigna mungo and with Cicer arietinum [4] was “Non-toxic” throughout.
Turning to `CCOP(=O)(OCC)Sc1ccccc1`, the zone of inhibition at 100 µg/mL with Candida albicans is 26.4 mm; with Staphylococcus aureus, 22.5 mm; with Bacillus subtilis it was 20.6 mm; in the series with Escherichia coli it was 21 mm; in the series with Pseudomonas aeruginosa, 23.6 mm. Besides, the Activity result in the series on Pisum sativum [1], in the series with Pisum sativum [2], in the series on Cicer arietinum [3], in the series with Vigna mungo and in the series on Cicer arietinum [4] was “Non-toxic” throughout.
Turning to `O=P(OCc1ccccc1)(OCc1ccccc1)Sc1ccccc1`, the zone of inhibition at 100 µg/mL with Candida albicans stood at 28.1 mm; with Staphylococcus aureus it was 25.1 mm; in the series on Bacillus subtilis, 19.8 mm; with Escherichia coli it was 22.9 mm; with Pseudomonas aeruginosa it was 25.4 mm.
Take `O=C(N[C@H](CO)[C@H](O)c1ccc([N+](=O)[O-])cc1)C(Cl)Cl` [CHLORAMPHENICOL]: the zone of inhibition at 100 µg/mL in the series with Staphylococcus aureus was 30.9 mm; with Bacillus subtilis, 33.4 mm; in the series with Escherichia coli, 35 mm; in the series with Pseudomonas aeruginosa, 33.6 mm.
